This is a sample that favours compounds with a hit; in the whole collection about 1.5% have one here.
PTK2B oligo ant: blocks oligomerization of human Pyk2 in cells | Q14289 | z-score (the deposit names both 25 µM and 10 µM) | 0.83% of 99,000 active | Q293 cells, Pyk2 FERM NanoBiT luminescence; hits give low values | AID 1347419;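 active means Z-score of -3 or lower, scaled per plate to the spread of control and sample wells; inactive means z-score above -3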;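 further: negative z-score means lost luminescence so less FERM oligomerization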
Target sequence (Q14289 whole entry, looked up): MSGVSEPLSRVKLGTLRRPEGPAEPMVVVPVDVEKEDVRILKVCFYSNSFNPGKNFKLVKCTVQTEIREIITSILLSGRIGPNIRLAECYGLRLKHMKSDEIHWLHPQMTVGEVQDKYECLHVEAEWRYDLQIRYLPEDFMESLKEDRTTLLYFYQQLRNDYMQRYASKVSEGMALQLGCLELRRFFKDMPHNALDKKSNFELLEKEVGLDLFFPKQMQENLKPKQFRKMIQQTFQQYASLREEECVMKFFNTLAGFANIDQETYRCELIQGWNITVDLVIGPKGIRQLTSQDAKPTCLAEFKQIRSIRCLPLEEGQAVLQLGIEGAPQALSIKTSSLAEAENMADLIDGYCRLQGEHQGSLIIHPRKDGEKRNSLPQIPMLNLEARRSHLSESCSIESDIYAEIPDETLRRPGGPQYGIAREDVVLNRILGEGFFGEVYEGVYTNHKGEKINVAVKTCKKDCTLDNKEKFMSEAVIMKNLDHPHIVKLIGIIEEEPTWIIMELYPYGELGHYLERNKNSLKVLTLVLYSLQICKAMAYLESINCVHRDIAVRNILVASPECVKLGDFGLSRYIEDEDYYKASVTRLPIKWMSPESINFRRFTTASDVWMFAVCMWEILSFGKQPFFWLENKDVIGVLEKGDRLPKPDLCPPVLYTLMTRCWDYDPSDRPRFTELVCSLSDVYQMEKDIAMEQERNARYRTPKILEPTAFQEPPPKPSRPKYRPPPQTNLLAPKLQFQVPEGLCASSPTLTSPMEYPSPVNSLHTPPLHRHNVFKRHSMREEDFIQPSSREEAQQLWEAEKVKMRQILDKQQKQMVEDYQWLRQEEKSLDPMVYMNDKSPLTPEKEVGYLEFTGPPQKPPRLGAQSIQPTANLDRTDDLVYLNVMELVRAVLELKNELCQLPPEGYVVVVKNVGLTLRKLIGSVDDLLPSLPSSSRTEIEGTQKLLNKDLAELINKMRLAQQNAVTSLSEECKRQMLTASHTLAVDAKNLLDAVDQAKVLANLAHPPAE
AP complement: alternative pathway complement inhibition, orthogonal assay. inhibition, % at 5 µM. AID 1235. Human serum alternative complement pathway, LPS-coated ELISA, C3 deposition; tested in compound mixtures. 0.08% of 62,000 active;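 active means inhibition above 30% in each of the two pooled mixtures holding the compound, so the lower value exceeds 30%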;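 further: 0% = serum in Mg-EGTA without compound and 100% = EDTA serum blank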
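Assay system: human serum alternative complement pathway, C3 deposition on LPS-coated wells; Dosing: 5 µM per compound in ten-compound mixtures; Detection: Anti-C3 ELISA, OD 450 nm; Buffer or medium: Mg2+-EGTA GVB++ buffer containing human serum at 1:15 dilution; Timing: 1 h at 37 °C; Replication: two different pools per compound.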
HEK293 NFkB inh: lowers PMA/ionomycin-induced NF-kB signal in HEK293 cells; HEK-293 NF-kB luciferase reporter, luminescence; inhibition, % at 3 µM; 0.21% of 62,000 active; AID 465;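 active means inhibition above the mean of all tested compounds plus 3 SD, cut at about 40% in these data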;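 further: 0% = stimulated DMSO wells and 100% = 10 µM reference inhibitor 5653914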
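System – HEK-293 cells with stable firefly luciferase reporter driven by four HIV NF-kB elements · Doses – one dose, 3 µM · Schedule – 1 h compound pre-incubation, 16 h PMA/ionomycin at 37 °C · Technique – luminescence from luciferase substrate reagent · Measure – percent inhibition normalized per plate to DMSO and reference-inhibitor controls · Replicates – tested once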
Plk1 PBD FP: Plk1 (human) PBD binding inhibition. P53350. inhibition, %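 (tested at about 20 µM)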. 0.13% of 97,000 active. Plk1 PBD phosphopeptide binding, fluorescence polarization; in the data active means inhibition above about 34%, passing the limit was not always enough
PLK1 kinase inh: PLK1 (human) kinase inhibition; P53350; recombinant PLK1 kinase, TR-FRET peptide phosphorylation; inhibition, % at 10 µM; 0.53% of 97,000 active; AID 619;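 active means inhibition of 50% or more in the single-concentration screen; inactive means inhibition below 50%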;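 further: 0% = DMSO max control and 100% = H-89 dihydrochloride min control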
HePTP inh: inhibitors of human HePTP phosphatase | recombinant HePTP phosphatase activity, OD absorbance | inhibition, % at 20 µM | 0.64% of 110,000 active | AID 521; in the data active means inhibition above about 50%;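 further: plate controls were vehicle for no effect and reference inhibitor for full effect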
* hit, by the source's call; · = no result shown.

SMILES	PTK2B oligo ant	AP complement	HEK293 NFkB inh	Plk1 PBD FP	PLK1 kinase inh	HePTP inh
Cc1cccc(N(CC(=O)NCc2ccc3c(c2)OCO3)C(=O)CCC(=O)Nc2ccccn2)c1	-2	10	8	2	-15	8
COc1ccc(-c2cc(C(F)(F)F)c3c(=O)n(-c4ccccc4)[nH]c3n2)cc1	-4.1*	·	·	7	-13	·
Cc1ccc(CN2CCN(/N=C/C=C\c3ccco3)CC2)cc1	·	·	·	·	·	103*
CCN(CC(=O)Nc1ccc2c(c1)OCO2)Cc1nc2ccccc2c(=O)[nH]1	0.69	5	10	·	·	10
Cc1ccc(S(=O)(=O)/N=C2/C=C(N3CCOCC3)C(=O)c3ccccc32)cc1	·	·	·	·	·	-18
COc1ccc(C(NS(=O)(=O)c2ccc(C)c([N+](=O)[O-])c2)c2ccccc2)cc1 (centres undefined)	·	·	·	·	·	9
COc1ccc(N2CC(C(=O)NCc3ccccc3)CC2=O)cc1 (centres undefined)	-0.02	-5	6	·	·	0
Cc1ccc(N2CC(C(=O)NCC3CCCO3)CC2=O)cc1 (centres undefined)	·	·	·	·	·	0
O=C1S/C(=C\c2ccc(-c3ccccc3[N+](=O)[O-])o2)C(=O)N1c1ccccc1	·	·	·	·	·	0
FC(F)(F)c1ccc2nnc(-c3ccc(Br)cc3)n2c1	·	·	·	·	·	-1
CCOC(=O)c1cccc(NC(=O)c2cccnc2)c1	-0.44	-5	13	·	·	6
COCCN1C(=O)C(=O)/C(=C(/O)c2ccccc2)C1c1ccc(Cl)cc1 (centres undefined)	·	·	·	·	·	4
COc1cc(/C=C2/CCC/C(=C\c3cc(O)c(OC)c(Cl)c3)C2=O)cc(Cl)c1O	-4.2*	·	·	-53	5	·
Cc1ccc(C(=O)O)cc1S(=O)(=O)N1CCOCC1	0.41	-5	16	3	0	7
CCOc1ccc(C(=O)Nc2ccccc2C(=O)OC)cc1Br	·	·	·	·	·	13
Cn1cc(/C=C/c2nc3ccccc3c(=O)n2Cc2ccccc2)c2ccccc21	·	·	·	·	·	104*
CCOC(=O)Cn1c(S(=O)(=O)Cc2ccc(Cl)cc2)nc(-c2ccccc2)c1-c1ccccc1	-2	·	·	-18	-15	·
Cc1ccc(Nc2c([N+](=O)[O-])cc(C(=O)N3CC(=O)Nc4ccccc43)cc2[N+](=O)[O-])c(C)c1	-3.4*	·	·	-17	-4	·
CCOc1ccc(NC(=O)c2cc(OCC)c(OCC)c(OCC)c2)c([N+](=O)[O-])c1	·	·	·	·	·	54*
Cc1[nH]c(=O)c(C(=O)/C=C/c2ccccc2Cl)c2c1CCCC2	·	·	·	·	·	0
CC(C)Oc1ccc(Cn2c(=O)sc3ccccc32)cc1	-3.3*	·	·	-5	-5	·
CCOc1ccc(N(CC(=O)NCc2ccc(Cl)cc2)S(=O)(=O)c2ccc(Br)cc2)cc1	·	·	·	·	·	103*
O=C(NC1CCCCCC1)c1cc(-c2ccco2)nc2ccccc12	·	·	·	·	·	98*
C=CCN1C(=O)/C(=C\c2ccc(OCCOCCOc3ccc(C)cc3)cc2)SC1=S	·	·	·	·	·	11
CCc1nc(Nc2ccc3c(c2)OCCO3)c2oc3ccccc3c2n1	-3.4*	·	·	8	-5	·
SMILES	PTK2B oligo ant	AP complement	HEK293 NFkB inh	Plk1 PBD FP	PLK1 kinase inh	HePTP inh
Cc1ccc(Cl)cc1NC1=C/C(=N\S(=O)(=O)c2cccs2)c2ccccc2C1=O	-4.4*	·	·	-17	-2	·
Cn1c2ccccc2c2nnc(SCC(=O)NCc3ccco3)nc21	·	·	·	·	·	104*
O=C(NCC(c1cccnc1)N1CCN(c2ccccc2)CC1)OCc1ccccc1 (centres undefined)	-1.4	·	10	-13	-14	·
CCOc1ccc(C2=C/C(=C/c3cc(Br)c(OC)cc3OC)C(=O)O2)cc1	·	·	·	·	·	9
O=C(Nc1ccc2nc(-c3ccco3)c(-c3ccco3)nc2c1)NC1CC1	-0.13	·	·	-6	38	·
CCCCCCCCNc1nc(OC)nc(OC)n1	·	·	·	·	·	68*
CCCCCOC(=O)C1=C(C)NC(=S)NC1c1ccccc1 (centres undefined)	·	·	·	·	·	63*
COC(=O)c1c(NC(=O)c2c(-c3ccccc3)noc2C)sc2c1CCCCC2	·	·	·	·	·	5
O=c1c2ccccc2nc(/C=C/c2cccc([N+](=O)[O-])c2)n1-c1cccc2ccccc12	·	·	·	·	·	8
CSc1nc2ccc(Nc3nc(N4CCOCC4)nc(N4CCOCC4)n3)cc2s1	-3.4*	-9	11	-17	-8	10
O=C(CSc1nc2ccccc2s1)OCC(=O)c1cccc([N+](=O)[O-])c1	·	·	·	·	·	6
CCOC(=O)c1ccc(NC(=O)Nc2ccc(OC)c(OC)c2)cc1	0.07	26	3	-6	51*	0
COc1ccc(Br)cc1C(=O)Nc1cccc(C(F)(F)F)c1	·	·	·	·	·	-15
COCCNC(=O)C(c1cccs1)N(Cc1cccs1)C(=O)Cn1nnc2ccccc21 (centres undefined)	-0.22	·	·	-3	5	·
CCN(CC)c1ccc(/C=C2\NC(=S)N(c3ccccc3)C2=O)cc1	·	·	·	·	·	-2
O=C(O)COc1ccccc1/C=N/NC(=O)COc1c(Br)cc(Br)cc1Br	·	·	·	·	·	66*
O=C1C2=C(c3ccccc31)C(c1ccncc1)Nc1ccc3ccccc3c12 (centres undefined)	·	·	·	·	·	10
CCC1=NN(C(=O)c2ccc(OC)cc2)C(O)(c2ccncc2)C1 (centres undefined)	·	·	·	·	·	104*
CCOc1cc(/C=N/NC(=O)c2cc(-c3ccc4ccccc4c3)n[nH]2)ccc1O	·	·	·	·	·	-15
O=C(NCC1CCCO1)c1cc(-c2ccco2)nc2ccccc12 (centres undefined)	0.75	3	-5	10	-11	20
Cc1ccccc1-c1cc(C(=O)Nc2sc(C)c(C)c2C(N)=O)c2ccccc2n1	-0.92	·	·	22	-7	·
COc1ccc(N(CC(=O)Nc2ccc3c(c2)OCO3)S(=O)(=O)c2ccccc2)c(OC)c1	-3.2*	8	6	-2	-10	8
O=C(CSc1nc(-c2ccccc2)c(-c2ccccc2)[nH]1)Nc1nccs1	-2.5	·	·	-14	61*	·
Cc1ccc(NC(=O)NCCN2C(=O)C3C4C=CC(C4)C3C2=O)cc1 (centres undefined)	·	9	-33	37	62*	-8

Screens from PubChem.
